Screens: PubChem, The Scripps Research Institute Molecular Screening Center
MBD2 inh: inhibitors of MBD2 binding to methylated DNA, primary screen, biochemical, TR-FRET, DNA-binding domain, human; MBD2 binding to methylated oligonucleotide; inhibition, % at 4.4 µM; 0.31% of 370,000 active; in the data active = inhibition above about 13%
LEDGF integ inh: blockers of LEDGF/p75-dependent integrase strand transfer – biochemical, TR-FRET, high throughput, primary screen | AID 743269, 2014 | 0.64% of 370,000 active | TR-FRET IN-LEDGF/p75 DNA integration, Eu/Cy5 | inhibition, % at 3.7 µM;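 active = inhibition above the screen-wide mean plus 3 SD, cut at about 13% in these data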;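 note: signal is the Cy5 over europium emission ratio at 671 and 618 nm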
TDP2 absorb: human TDP2 enzyme inhibitors, primary screen, biochemical, epi absorbance, recombinant enzyme; Tyrosyl-DNA phosphodiesterase 2 (Homo sapiens), O95551; T5PNP hydrolysis, p-nitrophenol absorbance 415 nm; inhibition, % at 12.8 µM; 0.34% of 370,000 active; AID 720702, 2013;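 active = inhibition above the mean of all tested compounds plus 3 SD, set per campaign, cut at about 25% in these data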
Target sequence (O95551 whole entry, looked up): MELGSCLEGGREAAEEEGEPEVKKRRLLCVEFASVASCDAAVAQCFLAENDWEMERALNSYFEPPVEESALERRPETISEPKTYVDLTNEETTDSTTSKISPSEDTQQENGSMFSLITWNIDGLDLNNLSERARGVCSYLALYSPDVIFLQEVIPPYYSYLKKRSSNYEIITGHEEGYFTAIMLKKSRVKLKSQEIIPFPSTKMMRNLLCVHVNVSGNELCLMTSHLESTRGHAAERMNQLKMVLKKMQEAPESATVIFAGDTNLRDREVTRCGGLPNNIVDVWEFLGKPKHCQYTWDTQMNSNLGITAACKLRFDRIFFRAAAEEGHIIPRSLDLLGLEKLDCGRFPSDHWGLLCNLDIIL
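System – recombinant human TDP2 · Quantity – TDP2 enzyme at 120 nM final · Doses – single concentration, 12.8 µM nominal, with 1% DMSO · Incubation – 2 h at 37 °C · Measured by – epi absorbance of p-nitrophenol freed from T5PNP by hydrolysis · Read-out – % inhibition relative to enzyme-containing and enzyme-free wells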
UHRF1 binding: UHRF1 methylated DNA binding inhibitors, primary screen, counter-screen for MBD2 inhibitor project, biochemical, TR-FRET, human UHRF1, single concentration; UHRF1 binding to methylated oligo; 0.75% of 370,000 active; AID 687016, 2013; inhibition, % at 4.4 µM; E3 ubiquitin-protein ligase UHRF1 (Homo sapiens), Q96T88; in the data active = inhibition above about 21%;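 note: UHRF1 SRA domain binding a hemimethylated CpG hairpin DNA probe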
HCV core dimer: inhibitors of HCV core protein dimerization, primary screen, biochemical, TR-FRET, high-throughput. AID 1899, 2009. inhibition, % at 5 µM. 0.33% of 300,000 active. TR-FRET GST/Flag-core106 dimerization, 1536-well;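 active = inhibition above the mean of all tested compounds plus 3 SD, set per screening campaign, cut at about 45% in these data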
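Material: GST/Flag-tagged HCV core106 proteins. Incubation: 4 h, 22.5 °C incubation. Read-out basis: inhibition (%) from 671 over 617 nm ratio. Measured by: TR-FRET, excitation 340 nm, emission 617 and 671 nm.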
Hits are given with their value; – = inactive; · = no result given. Most compounds without a hit are left out; they make up all but 1.8% or so of the library.

SMILES | MBD2 inh | LEDGF integ inh | TDP2 absorb | UHRF1 binding | HCV core dimer
Cc1nc2sc(C(c3ccco3)N3CCN(C(c4ccccc4)c4ccccc4)CC3)c(O)n2n1 (configuration not stated) | – | – | – | – | –
O=C(COC(=O)C1CCCCC1C(=O)N1CCc2ccccc21)NCc1ccco1 (configuration not stated) | – | – | – | – | 83
CCN(CC)S(=O)(=O)c1ccc(C)c(NC(=O)/C=C/c2cccs2)c1 | – | – | – | 22 | –
CCOC(=O)[C@]12CCC=C1N(Cc1ccccc1)C(=O)[C@H](CC(=O)NCCC(C)C)C2 | – | – | – | 23.6 | ·
CNC(=O)CSc1nnc(-c2ccccc2)n1C | – | – | – | 31 | –
CN1C(=O)c2c(sc3c2CCCC3)NC1c1ccccc1O (configuration not stated) | · | · | · | · | 55
CCOC(=O)C1=C(CSc2nc3c(cc2C#N)CN(C)CC3)OC(N)=C(C#N)C1c1ccncc1 (configuration not stated) | – | – | – | – | –
Cc1nc(SCC(=O)N2CCCCC2)c2c(C)c(C)sc2n1 | – | – | – | – | –
C[C@@H]1CN([C@H](C)CO)C(=O)CCCn2nncc2CO[C@@H]1CN(C)C(=O)Nc1cccc2ccccc12 | – | – | – | – | ·
Cc1ccccc1-n1c(-c2ccncc2)n[nH]c1=S | – | – | – | – | –
CCCCCCCCCCCC(=O)N/N=C/c1ccco1 | – | – | – | 27 | –
O=C1c2ccccc2C(=O)N1c1cccc(-c2csc(Nc3ccc4c(c3)OCO4)n2)c1 | · | · | · | · | 49
C=CCN1[C@H](C)COc2cccc(N3CCCC3)c2S1(=O)=O | – | – | – | – | ·
COc1ccc(-n2cccc2/C=C2\C(=N)N3N=C(c4ccco4)SC3=NC2=O)cc1 | – | – | – | – | 48
Cc1ccc(S(=O)(=O)N2CCCCC2)c2nsnc12 | – | – | – | 24 | –
COc1ccc(S(=O)(=O)n2nc(OC(=O)c3ccccc3)cc2N)cc1 | – | – | – | – | –
Cc1ccc(CN(Cc2ccco2)C(=S)NCC(=O)O)cc1 | – | – | – | 22.2 | –
CCOC(=O)CN1C(=O)N2C[C@H]3CON(C)[C@H]3C[C@H]2c2ccccc21 | – | – | – | 47 | ·
O=C(Oc1cc2oc(=O)c3c(c2cc1Cl)CCCC3)c1ccco1 | – | – | – | 24 | –
O/N=C1\CCC\C1=C/c1ccco1 | – | – | – | – | –
O=C(O)C1=NN(c2cc(Cl)c(S(=O)(=O)O)cc2Cl)C(=O)C1 | – | – | – | 31 | ·
COc1ccc(Br)c(C=O)c1OS(=O)(=O)c1ccc(C)cc1 | – | 16.4 | – | – | ·
CCOC(=O)NC(=S)Nc1cccc(NC(=S)NC(=O)OCC)c1 | – | – | – | – | –
N#CC1=C(S)N(c2ccccc2)C(c2ccc(-c3ccc(Cl)c(Cl)c3)o2)NC1=O (configuration not stated) | – | – | 25.8 | – | –
COc1ccc(OC)c(NC(=O)COC(=O)/C=C/c2ccccc2Cl)c1 | – | – | – | – | –
SMILES | MBD2 inh | LEDGF integ inh | TDP2 absorb | UHRF1 binding | HCV core dimer
Nn1c(SCC(=O)Nc2ccc(OCc3ccccc3)cc2)nnc1-c1cc(-c2ccc(F)cc2)n[nH]1 | – | – | – | – | ·
COc1ccc(CNC(=S)Nc2ccc(S(N)(=O)=O)cc2)cc1 | – | – | 43 | – | –
Cc1cc(C(=O)OCC(=O)c2ccc(Cl)c([N+](=O)[O-])c2)c2cccc(C)c2n1 | – | – | – | – | 46
COc1ccc(CN2CN3CCc4ccccc4C3CS2(=O)=O)cc1 (configuration not stated) | – | – | – | – | ·
CCOC(=O)C1=C(C(=O)OCC)C2N(Cc3ccc(C#N)cc3)c3ccccc3[C@@]23C[C@@H](C(=O)OC)N(S(=O)(=O)c2cccs2)C3=N1 (some centres not stated) | – | – | – | – | ·
Cn1c(=O)c2[nH]c(SCC(=O)NCCc3cccc(F)c3)nc2n(C)c1=O | – | – | – | – | ·
CCn1c2ccccc2c2cc(NC(=O)COC(=O)c3cccc(F)c3)ccc21 | – | – | – | – | ·
O=C(O)CCCC(=O)Nc1ccccc1C(=O)O | – | 16 | – | – | –
O=C(NCCc1ccccc1Cl)[C@@H]1CCCN1C(=O)[C@@H](NC(=O)N1CCOCC1)C1CCCCC1 | – | – | – | – | ·
O=C(OC12CCCN(C1)/C(=C/c1ccccc1)C2)c1ccccc1 (configuration not stated) | – | – | – | – | ·
CC(=O)Nc1sc2c(c1-c1cc3ccccc3o1)CCNC2 | – | – | – | – | ·
Cc1cc[n+](C2=C([O-])c3ccccc3C(=O)/C2=N\S(=O)(=O)c2cccs2)cc1C | – | – | – | – | –
Cc1ccc(C(=O)OCc2nnc(-c3ccccc3)o2)s1 | – | – | – | – | –
COc1ccc(Cl)cc1C(=O)NC(=S)Nc1cc(-c2nc3ccccc3[nH]2)ccc1C | – | – | – | – | 47.3
COc1ccc(CNc2c(C(=O)O)cnc3c2cnn3C)cc1 | – | – | – | – | –
COC(=O)COc1coc(CN2CCN(c3cccc(Cl)c3)CC2)cc1=O | – | – | – | 20.9 | –
O=C1CC2c3cc(Br)ccc3CCN2C(=O)CN1Cc1ccccc1 (configuration not stated) | – | – | – | – | ·
Cc1ccccc1C(=O)N(C)[C@H]1C[C@H]2c3[nH]c4c(-c5ccccc5)cccc4c3CCN2C(=O)[C@H]1[C@H](C)O | – | – | – | – | ·
COc1cccc(CNC(=O)Cn2c(-c3ccccc3)cc(C(C)=O)c2C)c1OC | – | – | – | – | ·
COc1ccc(S(=O)(=O)n2nc(OC(C)=O)cc2N(C(C)=O)C(C)=O)cc1 | – | – | 29 | – | –
Cc1cccc(N2CCN(S(=O)(=O)c3ccc4c(c3)C(C)(C)C(=O)N4C)CC2)c1C | – | – | – | – | 47
CCc1ccc(CN2CCC(C(=O)Nc3ccc(Oc4ccccc4)nc3)CC2)o1 | – | – | – | 43 | –
COc1ccccc1N1CCN(C(=O)c2cc3c(C)nn(-c4ccccc4)c3s2)CC1 | – | – | – | – | ·
c1ccc(COc2ccc(OCCCNC3CCCC3)cc2)cc1 | – | – | – | 30.6 | –
CCCCn1c(N)c(N(CC(C)C)C(=O)c2cc3c(s2)CCCCC3)c(=O)[nH]c1=O | – | – | – | 56.9 | –
CCc1nc(SCC(=O)Nc2cc(C)on2)c2c(C)c(C)sc2n1 | – | – | – | – | –
